Reference: ChEMBL document CHEMBL1154610, “Discovery and preclinical evaluation of [4-[[1-(3-fluorophenyl)methyl]-1H-indazol-5-ylamino]-5-methylpyrrolo[2,1-f][1,2,4]triazin-6-yl]carbamic acid, (3S)-3-morpholinylmethyl ester (BMS-599626), a selective and orally efficacious inhibitor of human epidermal growth factor receptor 1 and 2 kinases” (J Med Chem, 2009)
pIC50: −log10 of the molar value.

Columns and labels:
[1] = system: A2780; assay: Antiproliferative activity against human A2780 cells after 72 hrs by MTT assay; assay type: functional, cell-based; details: A2780, 72 h
Outline: (§1)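 Cell proliferation IC50 reported as the mean of three independent determinations. BT474 is a breast line (HER2+++/HER1+); A2780 serves as a HER-independent control.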

[2] = biological target: Receptor tyrosine-protein kinase erbB-2 (Homo sapiens, UniProt P04626); assay: Inhibition of human recombinant HER2 expressed in Sf9 cells by liquid scintillation counting
[3] = Cmax in BALB/c mouse at 50 mg/kg, po; assay type: ADME, organism-based; parameters: dose 50 mg/kg, route oral; details: in vivo
[4] = system: Mus musculus; assay: Plasma concentration in BALB/c mouse at 50 mg/kg, po; assay type: ADME, organism-based; parameters: dose 50 mg/kg, route oral; details: in vivo
Outline: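 Compound given orally at 50 mg/kg as a solution in PEG400/Tween80/water (40:10:50) to three Balb/C mice. Plasma sampled over 4 h after dosing; AUC(0-4h), Cmax and 4 h concentration reported.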

[5] = Antiproliferative activity against mouse SAL2 cells after 72 hrs by MTT assay; assay type: functional, cell-based; details: SAL2, 72 h
[6] = AUC (0 to 4 hrs) in BALB/c mouse at 50 mg/kg, po; assay type: ADME, organism-based; parameters: time < 4 hr, dose 50 mg/kg, route oral; details: plasma
[7] = biological target: Epidermal growth factor receptor (Homo sapiens, UniProt P00533); assay: Inhibition of human recombinant HER1 expressed in Sf9 cells by liquid scintillation counting
[8] = system: BT-474; assay: Antiproliferative activity against human BT474 cells after 72 hrs by MTT assay; assay type: functional, cell-based; details: BT-474, 72 h; outline: as §1
[9] = system: NCI-N87; assay: Antiproliferative activity against human NCI-N87 cells after 72 hrs by MTT assay; assay type: functional, cell-based; details: NCI-N87, 72 h
[10] = Metabolic stability in mouse liver microsomes assessed per mg of protein at 10 uM after 10 mins; assay type: ADME, Microsome
Outline: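 Mouse liver microsomes incubated with compound at 10 µM for 10 min; metabolic rate expressed as nmol/min/mg protein.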

Sequence of Receptor tyrosine-protein kinase erbB-2 (P04626 whole entry): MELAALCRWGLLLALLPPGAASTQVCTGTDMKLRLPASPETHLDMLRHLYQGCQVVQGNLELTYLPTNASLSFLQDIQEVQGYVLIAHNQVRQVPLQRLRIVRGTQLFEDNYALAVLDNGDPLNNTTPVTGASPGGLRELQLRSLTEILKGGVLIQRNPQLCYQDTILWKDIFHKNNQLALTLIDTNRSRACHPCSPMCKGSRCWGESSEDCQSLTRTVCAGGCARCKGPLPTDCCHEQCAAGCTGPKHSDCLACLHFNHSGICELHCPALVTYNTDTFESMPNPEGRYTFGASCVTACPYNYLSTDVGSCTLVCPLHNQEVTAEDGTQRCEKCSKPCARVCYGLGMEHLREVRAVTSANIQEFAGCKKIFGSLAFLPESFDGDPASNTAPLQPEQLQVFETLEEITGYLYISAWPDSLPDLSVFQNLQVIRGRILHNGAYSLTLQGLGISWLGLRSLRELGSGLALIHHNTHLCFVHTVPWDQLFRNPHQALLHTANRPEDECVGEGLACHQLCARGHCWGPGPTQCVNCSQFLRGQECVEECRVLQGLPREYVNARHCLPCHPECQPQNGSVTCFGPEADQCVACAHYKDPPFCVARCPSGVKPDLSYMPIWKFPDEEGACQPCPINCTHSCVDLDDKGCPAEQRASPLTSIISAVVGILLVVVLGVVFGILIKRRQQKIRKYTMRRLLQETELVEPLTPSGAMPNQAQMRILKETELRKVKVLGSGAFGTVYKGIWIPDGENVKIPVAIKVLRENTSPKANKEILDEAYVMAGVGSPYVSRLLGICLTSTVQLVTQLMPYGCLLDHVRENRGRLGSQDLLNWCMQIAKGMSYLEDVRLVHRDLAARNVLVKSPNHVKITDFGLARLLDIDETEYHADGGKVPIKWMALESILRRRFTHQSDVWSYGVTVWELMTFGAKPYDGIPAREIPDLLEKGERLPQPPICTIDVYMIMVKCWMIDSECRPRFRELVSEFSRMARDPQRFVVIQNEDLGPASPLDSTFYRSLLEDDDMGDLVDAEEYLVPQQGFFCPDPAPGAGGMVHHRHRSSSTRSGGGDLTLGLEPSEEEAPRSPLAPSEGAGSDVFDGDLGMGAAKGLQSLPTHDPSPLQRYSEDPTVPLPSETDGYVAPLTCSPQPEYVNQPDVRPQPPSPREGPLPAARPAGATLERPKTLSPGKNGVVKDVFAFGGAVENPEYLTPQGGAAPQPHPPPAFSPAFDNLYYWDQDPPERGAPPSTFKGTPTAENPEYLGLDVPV
Sequence of Epidermal growth factor receptor (P00533 whole entry): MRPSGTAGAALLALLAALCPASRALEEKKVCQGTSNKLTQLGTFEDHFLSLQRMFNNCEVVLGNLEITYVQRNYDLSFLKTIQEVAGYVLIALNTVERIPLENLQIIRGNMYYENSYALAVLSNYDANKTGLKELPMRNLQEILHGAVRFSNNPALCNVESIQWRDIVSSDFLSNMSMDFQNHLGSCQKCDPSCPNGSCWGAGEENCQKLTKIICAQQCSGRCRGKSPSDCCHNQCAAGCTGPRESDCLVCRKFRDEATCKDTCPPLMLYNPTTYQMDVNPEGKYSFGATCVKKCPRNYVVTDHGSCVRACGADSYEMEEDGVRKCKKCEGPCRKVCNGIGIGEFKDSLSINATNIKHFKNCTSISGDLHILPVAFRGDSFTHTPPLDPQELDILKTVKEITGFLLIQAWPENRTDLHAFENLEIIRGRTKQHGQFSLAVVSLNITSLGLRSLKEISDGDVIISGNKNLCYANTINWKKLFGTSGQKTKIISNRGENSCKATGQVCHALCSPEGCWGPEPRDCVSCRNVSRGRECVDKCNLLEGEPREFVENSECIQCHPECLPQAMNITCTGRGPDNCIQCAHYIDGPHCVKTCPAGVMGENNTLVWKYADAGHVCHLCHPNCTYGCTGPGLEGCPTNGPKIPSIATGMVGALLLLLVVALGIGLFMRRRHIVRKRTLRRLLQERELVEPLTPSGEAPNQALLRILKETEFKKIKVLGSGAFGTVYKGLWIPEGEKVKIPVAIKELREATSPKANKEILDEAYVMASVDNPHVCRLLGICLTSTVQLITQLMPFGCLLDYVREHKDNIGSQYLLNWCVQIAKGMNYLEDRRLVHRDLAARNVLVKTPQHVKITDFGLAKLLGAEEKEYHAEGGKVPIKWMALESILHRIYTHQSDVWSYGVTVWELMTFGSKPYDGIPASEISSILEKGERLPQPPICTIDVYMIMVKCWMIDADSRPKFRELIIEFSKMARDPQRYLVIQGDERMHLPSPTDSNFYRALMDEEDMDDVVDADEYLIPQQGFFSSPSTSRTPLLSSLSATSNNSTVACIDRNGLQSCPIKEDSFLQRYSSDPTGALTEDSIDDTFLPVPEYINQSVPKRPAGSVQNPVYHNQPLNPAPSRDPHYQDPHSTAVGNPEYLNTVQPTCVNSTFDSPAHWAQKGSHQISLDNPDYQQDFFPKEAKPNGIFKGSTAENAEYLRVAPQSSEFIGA

SMILES | pIC50 [1] | pIC50 [2] | Cmax [3] | concentration [4] | pIC50 [5] | AUC(0-t) at 4 h [6] | pIC50 [7] | pIC50 [8] | pIC50 [9] | Stability [10]
CCC1=C2C(Nc3ccc4c(cnn4Cc4ccccc4)c3)=NC=NC2N=C1NC(=O)OCC1CCCCN1 (centres undefined) | 5.32 | 7.52 | 2300 nM | 2300 nM | 6.60 | 7.2 µM·h | 7.35 | 6.33 | 6.37 | –
CCC1=C2C(Nc3ccc4c(cnn4Cc4ccccc4)c3)=NC=NC2N=C1NC(=O)OCC1CCCNC1 (centres undefined) | 5.41 | 7.54 | 1200 nM | 1200 nM | 6.32 | 3.6 µM·h | 7.42 | 6.51 | 6.49 | –
CCC1=C2C(Nc3ccc4c(cnn4Cc4ccccc4)c3)=NC=NC2N=C1NC(=O)OCCN1CCOCC1 (centres undefined) | – | 7.11 | 11000 nM | 4900 nM | 6.30 | 29 µM·h | 6.95 | 6.26 | 6.28 | –
CCC1=C2C(Nc3ccc4c(cnn4Cc4ccccc4)c3)=NC=NC2N=C1NC(=O)OCC1CCNCC1 (centres undefined) | – | 7.64 | 450 nM | 260 nM | 6.89 | 1.3 µM·h | 7.52 | 7.05 | 6.77 | –
CCC1=C2C(Nc3ccc4c(cnn4Cc4ccccc4)c3)=NC=NC2N=C1NC(=O)OCCN1CCNCC1 (centres undefined) | – | 7.74 | 300 nM | 300 nM | 6.60 | 0.62 µM·h | 7.68 | 7.15 | 7.00 | 0.1 nmol/min
CCC1=C2C(Nc3ccc4c(cnn4Cc4ccccc4)c3)=NC=NC2N=C1NC(=O)O[C@H]1CC[C@@](C)(N)CC1 (some centres undefined) | 5.28 | 7.70 | 480 nM | 460 nM | 6.43 | 1.76 µM·h | 7.72 | 6.89 | 6.77 | 0.02 nmol/min
CCC1=C2C(Nc3ccc4c(cnn4Cc4ccccc4)c3)=NC=NC2N=C1NC(=O)OCCC1CCNCC1 (centres undefined) | – | 7.43 | 250 nM | 110 nM | 6.31 | 0.53 µM·h | 7.36 | 6.89 | 6.68 | –
CCC1=C2C(Nc3ccc4c(cnn4Cc4ccccc4)c3)=NC=NC2N=C1NC(=O)OCCn1ccnc1 (centres undefined) | < 5.30 | 7.36 | 9900 nM | 9900 nM | 6.34 | 36 µM·h | 7.40 | 6.07 | 6.01 | –
CCC1=C2C(Nc3ccc4c(cnn4Cc4cccc(F)c4)c3)=NC=NC2N=C1NC(=O)OC[C@@H]1COCCN1 (some centres undefined) | 5.09 | 7.66 | 5100 nM | 5100 nM | 6.64 | 16.2 µM·h | 7.64 | 6.72 | 6.47 | 0.01 nmol/min
CCc1c(NC(=O)OC[C@@H]2COCCN2)cn2ncnc(Nc3ccc4c(cnn4Cc4ccccc4)c3)c12 | 5.35 | 7.68 | 3500 nM | 2600 nM | 6.77 | 11 µM·h | 7.48 | 6.38 | 6.46 | 0.14 nmol/min
CCC1=C2C(Nc3ccc4c(cnn4Cc4ccccc4)c3)=NC=NC2N=C1NC(=O)OCCN1CCCCC1 (centres undefined) | – | 7.55 | 1700 nM | 1300 nM | 6.42 | 5.5 µM·h | 7.42 | 6.51 | 6.41 | 0.27 nmol/min
